Assay results from ChEMBL document CHEMBL1127367, “Antiproliferative properties of polyamine analogues: a structure-activity study” (J Med Chem, 1994).

Columns and labels:
[1] = biological target: T1, S-adenosylmethionine decarboxylase proenzyme 1 (Mus musculus) (UniProt P0DMN7); assay: Inhibition of S-Adenosyl-methionine decarboxylase (AdoMetDC) activity; type: functional; design: concentration or dose not given beside the values
T1 sequence (whole entry): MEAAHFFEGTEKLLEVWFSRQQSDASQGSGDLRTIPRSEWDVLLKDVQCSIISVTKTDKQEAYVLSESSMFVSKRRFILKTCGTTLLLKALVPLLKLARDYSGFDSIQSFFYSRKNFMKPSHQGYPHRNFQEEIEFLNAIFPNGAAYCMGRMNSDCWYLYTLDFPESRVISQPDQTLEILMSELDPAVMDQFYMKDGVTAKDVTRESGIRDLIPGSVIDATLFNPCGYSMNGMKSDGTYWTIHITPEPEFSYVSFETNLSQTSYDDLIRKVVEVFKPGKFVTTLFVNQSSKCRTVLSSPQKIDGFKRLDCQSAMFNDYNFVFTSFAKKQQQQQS

[2] = biological target: T2, Ornithine decarboxylase (Mus musculus) (UniProt P00860); assay: Effect of compound on ornithine decarboxylase (ODC)activity expressed as percent of untreated control for ODC (1 uM at 4 h(or 48h))
T2 sequence (whole entry): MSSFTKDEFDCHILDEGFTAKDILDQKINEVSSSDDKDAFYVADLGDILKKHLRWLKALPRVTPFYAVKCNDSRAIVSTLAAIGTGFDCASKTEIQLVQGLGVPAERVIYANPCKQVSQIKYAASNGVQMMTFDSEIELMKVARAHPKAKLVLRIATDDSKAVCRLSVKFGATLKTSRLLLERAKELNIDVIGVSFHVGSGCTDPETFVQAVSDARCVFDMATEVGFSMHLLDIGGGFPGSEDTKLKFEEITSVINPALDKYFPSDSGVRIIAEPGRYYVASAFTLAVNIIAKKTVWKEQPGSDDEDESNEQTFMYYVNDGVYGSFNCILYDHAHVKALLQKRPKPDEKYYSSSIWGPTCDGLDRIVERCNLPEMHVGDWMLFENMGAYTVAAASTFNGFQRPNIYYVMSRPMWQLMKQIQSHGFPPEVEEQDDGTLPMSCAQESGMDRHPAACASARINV
Procedure, shortened: (§1)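 L1210 cells exposed to 1 μM analogue for 4 h, or for 48 h in some cases. ODC activity measured as 14CO2 released from [14C]carboxyl-labeled L-ornithine and expressed as % of untreated control.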

[3] = biological target: Spermidine/spermine N(1)-acetyltransferase (SAT) (Mus musculus) (UniProt Q6P8J2+P48026); assay: […] spermidine/spermine N1-Acetyltransferase (SSAT) activity; type: functional; design: concentration or dose not given beside the values
Chain of Spermidine/spermine N(1)-acetyltransferase (SAT) (Mus musculus) (P48026 whole entry, looked up): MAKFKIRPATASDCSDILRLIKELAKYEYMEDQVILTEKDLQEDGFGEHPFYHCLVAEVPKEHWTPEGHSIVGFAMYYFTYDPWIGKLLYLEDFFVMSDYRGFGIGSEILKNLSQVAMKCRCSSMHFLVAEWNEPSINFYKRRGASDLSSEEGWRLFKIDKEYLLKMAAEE
Chain of Spermidine/spermine N(1)-acetyltransferase (SAT) (Mus musculus) (Q6P8J2 whole entry, looked up): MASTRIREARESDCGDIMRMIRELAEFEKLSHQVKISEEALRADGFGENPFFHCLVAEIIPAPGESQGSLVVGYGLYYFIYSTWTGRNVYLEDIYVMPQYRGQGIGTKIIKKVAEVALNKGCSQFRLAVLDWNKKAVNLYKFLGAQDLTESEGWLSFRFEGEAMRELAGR

[4] = biological target: T2, Ornithine decarboxylase (Mus musculus); assay: Effect of compound on ornithine decarboxylase (ODC) activity expressed as percent of untreated control for ODC (1 uM at 4 h(or 48h)); procedure, shortened: as §1
L1210 [5] = assay: Inhibition of radiolabeled spermidine uptake into L1210 cells in vitro.; type: functional, cell-based, Mus musculus
L1210 [6] = assay: Compound was evaluated for its impact on spermidine levels after 48 hr at concentration 5 uM; type: functional, Mus musculus
Procedure, shortened: (§2)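 L1210 suspension cultures were grown in RPMI-1640 with 10% NuSerum, 2% HEPES-MOPS and 1 mM aminoguanidine (37 °C, 5% CO2). Log-phase cells were treated for 48 h, then washed twice in cold RPMI-1640 and pelleted. Pellets were extracted with 0.6 N perchloric acid, and supernatants were held at −20 °C until HPLC. Polyamine levels are given as % of untreated controls.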

L1210 [7] = assay: Compound level in L1210 cells after 48 hours of incubation at initial concentration of 5 uM is expressed as nmol/10e6 cells; type: functional, Mus musculus
Procedure, shortened: (§3)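 Murine L1210 leukemia cells were kept in logarithmic growth as a suspension in RPMI-1640 with 10% NuSerum, 2% HEPES-MOPS buffer and 1 mM aminoguanidine, at 37 °C under 5% CO2. Log-phase cells were exposed to the analogue for 48 h. Intracellular analogue content is reported per 10^6 cells.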

L1210 [8] = assay: Compound was evaluated for its impact on spermidine levels after 48 hr at concentration 1 uM; type: functional, Mus musculus; procedure, shortened: as §2
L1210 [9] = assay: Compound was evaluated for its impact on putrescine (Put) levels after 48 hr at concentration 5 uM; type: functional, Mus musculus; procedure, shortened: as §2
L1210 [10] = assay: Compound level in L1210 cells after 48 hours of incubation at initial concentration of 1 uM is expressed as nmol/10e6 cells; type: functional, Mus musculus; procedure, shortened: as §3
L1210 [11] = assay: Compound was evaluated for its impact on spermine levels after 48 hr at concentration 5 uM; type: functional, Mus musculus
Procedure, shortened: (§4)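 Murine L1210 leukemia cells in log-phase suspension (RPMI-1640, 10% NuSerum, 2% HEPES-MOPS, 1 mM aminoguanidine, 37 °C, 5% CO2) exposed to analogue for 48 h. Cells washed twice in cold RPMI-1640, extracted with 0.6 N perchloric acid, and polyamines quantified by HPLC. Spermine is reported as % of untreated control.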

L1210 [12] = assay: In vitro inhibition of L1210 growth after 48 hours.; type: functional, cell-based; conditions: Mus musculus, L1210, 48 h
Procedure, shortened: (§5)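 Log-phase L1210 cultures (0.5–1.0 × 10^5 cells/mL) treated with analogue diluted in sterile water and filter-sterilized. After 48 h, cells were reseeded and grown a further 48 h for the 96 h point. Cells counted by Coulter counter. % growth = (treated − inoculum)/(untreated − inoculum) × 100.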

L1210 [13] = assay: Compound was evaluated for its impact on spermine levels after 48 hr at concentration 1 uM; type: functional, Mus musculus; procedure, shortened: as §4
L1210 [14] = assay: In vitro inhibition of L1210 growth after 96 hours.; type: functional, cell-based; conditions: Mus musculus, L1210, 96 h; procedure, shortened: as §5
L1210 [15] = assay: Compound was evaluated for its impact on putrescine (Put) levels after 48 hr at concentration 1 uM; type: functional, Mus musculus; procedure, shortened: as §2
L1210 [16] = assay: Compound was evaluated for its impact on spermine […] levels after 48 hr at concentration 100 uM; type: functional, Mus musculus; procedure, shortened: as §2
L1210 [17] = assay: Compound was evaluated for its impact on putrescine (Put) levels after 48 hr at concentration 100 uM; type: functional, Mus musculus
L1210 [18] = assay: Compound was evaluated for its impact on spermine levels after 48 hr at concentration 500 uM; type: functional, Mus musculus
L1210 [19] = assay: Compound was evaluated for its impact on spermidine levels after 48 hr at concentration 500 uM; type: functional, Mus musculus
[20] = biological target: T2, Ornithine decarboxylase (Mus musculus); assay: Inhibition of ornithine decarboxylase (ODC) activity; type: functional; design: concentration or dose not given beside the values
L1210 [21] = assay: Compound was evaluated for its impact on putrescine (Put) levels after 48 hr at concentration 500 uM; type: functional, Mus musculus
L1210 [22] = assay: Compound was evaluated for its impact on spermidine levels after 48 hr at concentration 100 uM; type: functional, Mus musculus
L1210 [23] = assay: Compound was evaluated for its impact on putrescine (Put) levels after 48 hr at concentration 150 uM; type: functional, Mus musculus; procedure, shortened: as §2
L1210 [24] = assay: Compound was evaluated for its impact on spermidine levels after 48 hr at concentration 30 uM; type: functional, Mus musculus; procedure, shortened: as §2
L1210 [25] = assay: Compound was evaluated for its impact on spermidine levels after 48 hr at concentration 150 uM; type: functional, Mus musculus; procedure, shortened: as §2
L1210 [26] = assay: Compound level in L1210 cells after 48 hours of incubation at initial concentration of 30 uM is expressed as nmol/10e6 cells; type: functional, Mus musculus; procedure, shortened: as §3
L1210 [27] = assay: Compound was evaluated for its impact on spermine levels after 48 hr at concentration 30 uM; type: functional, Mus musculus; procedure, shortened: as §4
L1210 [28] = assay: Compound level in L1210 cells after 48 hours of incubation at initial concentration of 150 uM is expressed as nmol/10e6 cells; type: functional, Mus musculus; procedure, shortened: as §3
L1210 [29] = assay: Compound was evaluated for its impact on putrescine (Put) levels after 48 hr at concentration 30 uM; type: functional, Mus musculus; procedure, shortened: as §2
L1210 [30] = assay: Compound was evaluated for its impact on spermine levels after 48 hr at concentration 150 uM; type: functional, Mus musculus; procedure, shortened: as §4
L1210 [31] = assay: Compound level in L1210 cells after 48 hours of incubation at initial concentration of 500 uM is expressed as nmol/10e6 cells; type: functional, Mus musculus; design: unit: nmol/10^6 cells
L1210 [32] = assay: Compound was evaluated for its impact on spermine levels after 48 hr at concentration 100 uM; type: functional, Mus musculus
L1210 [33] = assay: Compound level in L1210 cells after 48 hours of incubation at initial concentration of 100 uM is expressed as nmol/10e6 cells; type: functional, Mus musculus; design: unit: nmol/10^6 cells

Row | Activity [1] [%] | Activity [3] [%] | IC50 (L1210 [12]) [µM] | IC50 (L1210 [14]) [µM] | Activity [20] [%] | SMILES | Ki (L1210 [5]) [µM] | Polyamine (L1210 [17]) [%] | Polyamine (L1210 [18]) [%] | Polyamine (L1210 [19]) [%] | Polyamine (L1210 [21]) [%] | Polyamine (L1210 [22]) [%] | also measured
1 | 27 | 150 |  |  |  | CCNCCCNCCCCNCCCN |  |  |  |  |  |  | Activity [2]: 10%
2 | 28 | 120 | 1 | 0.18 |  | CCNCCCCNCCCNCCCCNCC | 4 |  |  |  |  |  | Activity [4]: 5%; Polyamine (L1210 [6]): 0%; Activity (L1210 [7]): 1.5; Polyamine (L1210 [8]): 41%; Polyamine (L1210 [9]): 0%; Activity (L1210 [10]): 0.76; Polyamine (L1210 [11]): 27%; Polyamine (L1210 [13]): 52%; Polyamine (L1210 [15]): 81%
3 | 100 | 180 | > 100 | 1.2 | 100 | CC(C)NCCCNCCCNCCCNC(C)C | 40 | 10 | 53 | 12 | 0 | 26 | Polyamine (L1210 [16]): 64%
4 | 28 | 460 | 30 | 0.18 | 3 | CCNCCCNCCCCNCCCNCC [BIS(ETHYL)SPERMINE] | 1.6 |  |  |  |  |  | Polyamine (L1210 [23]): 0%; Polyamine (L1210 [24]): 0%; Polyamine (L1210 [25]): 0%; Activity (L1210 [26]): 0.4; Polyamine (L1210 [27]): 12%; Activity (L1210 [28]): 1.13; Polyamine (L1210 [29]): 0%; Polyamine (L1210 [30]): 14%
5 | 33 | 410 | > 100 | 2.5 | 5 | CCNCCCNCCCNCCCN | 7.7 | 0 | 11 | 2 | 0 | 5 | Activity (L1210 [31]): 1.72; Polyamine (L1210 [32]): 11%; Activity (L1210 [33]): 1.69
